What is called IC50 is the concentration that gives 50% inhibition.

Test [1] deals with Poly [ADP-ribose] polymerase 1 (Homo sapiens, UniProt P09874). In words: Inhibition of recombinant human PARP-1 expressed in Escherichia coli BL21 (DE3) using sheared DNA as substrate in presence of biotinylated NAD after 1 hr by ELISA. On the technique in general: ELISA stands for enzyme-linked immunosorbent assay.
The target of test [2] is Poly [ADP-ribose] polymerase 2 (Homo sapiens, UniProt Q9UGN5). In words: Inhibition of recombinant human PARP-2 expressed in Escherichia coli BL21 (DE3) using sheared DNA as substrate in presence of biotinylated NAD after 1 hr by ELISA.
Another test is filed under the species Homo sapiens. In words: Selectivity index, ratio of IC50 for recombinant human PARP-1 expressed in Escherichia coli BL21 (DE3) to IC50 for recombinant human PARP-2 expressed in Escherichia coli BL21 (DE3). An outline of the steps: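 Human recombinant PARP-1 and PARP-2, expressed from plasmid and purified, were tested for inhibition of enzyme activity by ELISA and by chemical quantitation of NAD⁺. IC50 for each isoform was averaged from two or three independent experiments. The selectivity value is the ratio of the PARP-1 IC50 to the PARP-2 IC50.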

Poly [ADP-ribose] polymerase 1, sequence (P09874 whole entry): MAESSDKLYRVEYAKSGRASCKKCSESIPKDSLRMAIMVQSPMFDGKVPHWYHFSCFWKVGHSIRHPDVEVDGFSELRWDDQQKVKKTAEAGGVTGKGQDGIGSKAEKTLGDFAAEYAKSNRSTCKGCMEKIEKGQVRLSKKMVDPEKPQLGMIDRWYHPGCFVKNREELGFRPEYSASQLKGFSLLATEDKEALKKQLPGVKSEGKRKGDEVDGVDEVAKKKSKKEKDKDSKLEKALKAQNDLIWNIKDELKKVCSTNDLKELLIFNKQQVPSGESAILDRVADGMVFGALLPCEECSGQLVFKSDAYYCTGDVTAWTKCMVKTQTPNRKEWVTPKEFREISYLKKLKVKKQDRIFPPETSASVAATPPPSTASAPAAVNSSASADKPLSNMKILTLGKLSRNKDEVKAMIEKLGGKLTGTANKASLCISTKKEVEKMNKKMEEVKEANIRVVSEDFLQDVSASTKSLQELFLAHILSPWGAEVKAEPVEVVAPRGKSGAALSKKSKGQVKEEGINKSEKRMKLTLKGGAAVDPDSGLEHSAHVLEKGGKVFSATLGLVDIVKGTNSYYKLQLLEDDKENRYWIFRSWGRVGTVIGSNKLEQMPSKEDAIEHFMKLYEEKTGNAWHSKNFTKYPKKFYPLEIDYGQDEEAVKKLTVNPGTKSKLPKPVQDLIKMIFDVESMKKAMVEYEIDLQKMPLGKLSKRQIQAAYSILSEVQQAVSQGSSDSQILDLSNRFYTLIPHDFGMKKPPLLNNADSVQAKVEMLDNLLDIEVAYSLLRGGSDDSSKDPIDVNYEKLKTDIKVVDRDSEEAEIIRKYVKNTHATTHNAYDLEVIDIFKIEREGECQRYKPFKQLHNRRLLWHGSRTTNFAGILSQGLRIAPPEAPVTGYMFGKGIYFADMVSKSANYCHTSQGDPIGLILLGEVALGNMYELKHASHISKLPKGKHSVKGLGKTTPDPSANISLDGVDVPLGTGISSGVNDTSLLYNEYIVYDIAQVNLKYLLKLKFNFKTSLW
Poly [ADP-ribose] polymerase 2, sequence (Q9UGN5 whole entry, canonical isoform): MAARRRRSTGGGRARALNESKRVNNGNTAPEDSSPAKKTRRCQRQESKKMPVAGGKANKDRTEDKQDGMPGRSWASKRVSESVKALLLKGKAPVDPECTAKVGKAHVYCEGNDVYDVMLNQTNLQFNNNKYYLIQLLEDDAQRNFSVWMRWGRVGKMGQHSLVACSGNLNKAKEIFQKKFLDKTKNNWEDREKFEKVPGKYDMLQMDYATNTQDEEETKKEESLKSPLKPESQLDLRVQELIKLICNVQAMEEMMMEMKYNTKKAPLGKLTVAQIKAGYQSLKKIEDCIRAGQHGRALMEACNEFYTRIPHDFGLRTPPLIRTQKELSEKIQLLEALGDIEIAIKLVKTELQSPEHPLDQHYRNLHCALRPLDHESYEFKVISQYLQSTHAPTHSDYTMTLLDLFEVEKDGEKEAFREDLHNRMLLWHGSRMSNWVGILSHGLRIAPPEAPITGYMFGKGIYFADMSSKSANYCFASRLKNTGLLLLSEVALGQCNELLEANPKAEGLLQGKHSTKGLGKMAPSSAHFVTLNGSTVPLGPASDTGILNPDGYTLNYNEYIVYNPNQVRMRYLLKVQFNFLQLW

For `O=C(Nc1cc(Cn2c(=O)[nH]c(=O)c3ccccc32)cnc1Br)[C@H]1CCNC1`, the IC50 in test [1] and in test [2] was more than 100 nM each time.

Regarding `O=C(Nc1cncc(Cn2c(=O)[nH]c(=O)c3ccccc32)c1)[C@H]1CCNC1`, the Ratio IC50 in the test listed under Homo sapiens was found to be 0.04. In addition, the IC50 in test [1] amounted to 9.9 nM; in test [2] it was 220 nM.

For the compound `O=C(Nc1cc(Cn2c(=O)[nH]c(=O)c3ccccc32)ccc1[N+](=O)[O-])[C@H]1CCNC1`, the 50% inhibitory concentration (IC50) in test [1] and in test [2] was more than 100 nM throughout.

Consider `CC(C)(C)OC(=O)N1CC[C@H](C(=O)Nc2cc(Cn3c(=O)[nH]c(=O)c4ccccc43)cnc2Cl)C1`, for which, in the test filed under Homo sapiens, the Ratio IC50 was determined as 19. In addition, the values for the IC50 in test [1] and in test [2] were 232 nM and 12.2 nM, respectively.

Take `O=C(Nc1cc(Cn2c(=O)[nH]c(=O)c3ccccc32)cnc1F)[C@H]1CCN(c2ccccc2)C1`: the Ratio IC50 in the test filed under Homo sapiens worked out at 22.8. The half-maximal inhibitory concentration (IC50) in test [1] was found to be 92.6 nM; in test [2], 4.1 nM.

As for `O=C(Nc1cc(Cn2c(=O)[nH]c(=O)c3ccccc32)cnc1F)[C@H]1CCN(C(=O)C2CC2)C1`, in the test listed under Homo sapiens, the Ratio IC50 was determined as 12. Also, the IC50 in test [1] stood at 54 nM; in test [2] it was 4.5 nM.

`CC(C)(C)OC(=O)N1CC[C@H](C(=O)Nc2cc(Cn3c(=O)[nH]c(=O)c4ccccc43)ccc2N)C1`: the IC50 in test [1] and in test [2] was more than 100 nM each time.

With `O=C(Nc1cc(Cn2c(=O)[nH]c(=O)c3ccccc32)ccc1Cl)[C@H]1CCNC1`, the IC50 in test [1] and in test [2] was more than 100 nM each time.

As for `CC(C)(C)OC(=O)N1CC[C@H](C(=O)Nc2cc(Cn3c(=O)[nH]c(=O)c4ccccc43)cnc2F)C1`, the Ratio IC50 in the test listed under Homo sapiens was determined as 4.6. The figures for the IC50 in test [1] and in test [2] were 39.8 nM and 8.6 nM, respectively.

On to `CC(C)(C)OC(=O)N1CC[C@H](C(=O)Nc2cc(Cn3c(=O)[nH]c(=O)c4ccccc43)cnc2Br)C1`, for which the IC50 in test [1] and in test [2] was more than 100 nM each time.

With `CC(C)(C)OC(=O)N1CC[C@H](C(=O)Nc2cc(Cn3c(=O)[nH]c(=O)c4ccccc43)ccc2Br)C1`, in the test listed under Homo sapiens, the Ratio IC50 turned out to be 5.1. In addition, the IC50 in test [1] came out at 346 nM; in test [2] it was 68 nM.

With `CC(C)(C)OC(=O)N1CC[C@H](C(=O)Nc2cc(Cn3c(=O)[nH]c(=O)c4ccccc43)ccc2Cl)C1`, the Ratio IC50 in the test listed under Homo sapiens turned out to be 0.7. Moreover, the IC50 was found to be 6.2 nM in test [1] and 9.1 nM in test [2].

For the compound `O=C(Nc1cc(Cn2c(=O)[nH]c(=O)c3ccccc32)ccc1Br)[C@H]1CCNC1`, the IC50 in test [1] and in test [2] was more than 100 nM each time.

Turning to `O=C(Nc1cc(Cn2c(=O)[nH]c(=O)c3ccccc32)cnc1F)[C@H]1CCN(CCC2CC2)C1`, in the test listed under Homo sapiens, the Ratio IC50 amounted to 1.8. Also, the figures for the IC50 in test [1] and in test [2] were 1.4 nM and 1 nM, respectively.

On to `O=C(Nc1cc(Cn2c(=O)[nH]c(=O)c3ccccc32)cnc1Cl)[C@H]1CCNC1`, for which the Ratio IC50 in the test listed under Homo sapiens worked out at 4.4. Besides, the IC50 was 174 nM in test [1] and 40 nM in test [2].

For `O=C(Nc1cc(Cn2c(=O)[nH]c(=O)c3ccccc32)cnc1F)[C@H]1CCNC1`, in the test filed under Homo sapiens, the Ratio IC50 worked out at 0.18. The IC50 in test [1] was 13.7 nM; in test [2], 80 nM.

As to `O=C(Nc1cc(Cn2c(=O)[nH]c(=O)c3ccccc32)cnc1F)[C@H]1CCN(CC(F)(F)F)C1`, the Ratio IC50 in the test filed under Homo sapiens is 40.6. For the same compound, the figures for the IC50 in test [1] and in test [2] were 467 nM and 11.5 nM, respectively.

For the compound `O=C(Nc1cc(Cn2c(=O)[nH]c(=O)c3ccccc32)cnc1F)[C@H]1CCN(Cc2ccncc2)C1`, the Ratio IC50 in the test listed under Homo sapiens is 10.7. Moreover, the IC50 came out at 62 nM in test [1] and 5.8 nM in test [2].

Turning to `O=C(Nc1cc(Cn2c(=O)[nH]c(=O)c3ccccc32)cnc1F)[C@H]1CCN(Cc2ccccc2)C1`, the Ratio IC50 in the test listed under Homo sapiens turned out to be 2.5. The IC50 in test [1] was 13.3 nM; in test [2], 5.4 nM.

For the compound `O=C(Nc1cc(Cn2c(=O)[nH]c(=O)c3ccccc32)cnc1F)[C@H]1CCN(CCC(F)(F)F)C1`, the Ratio IC50 in the test listed under Homo sapiens turned out to be 1. Also, the IC50 in test [1] was 3.1 nM; in test [2] it was 2.9 nM.

`CC(C)(C)OC(=O)N1CC[C@H](C(=O)Nc2cc(Cn3c(=O)[nH]c(=O)c4ccccc43)ccc2[N+](=O)[O-])C1`: the IC50 in test [1] and in test [2] was more than 100 nM throughout.

Consider `O=C(Nc1cc(Cn2c(=O)[nH]c(=O)c3ccccc32)cnc1F)[C@H]1CCN(CC2CC2)C1`, for which, in the test filed under Homo sapiens, the Ratio IC50 was found to be 1.6. The figures for the IC50 in test [1] and in test [2] were 5.7 nM and 3.6 nM, respectively.

Regarding `CC(C)(C)OC(=O)N1CC[C@H](C(=O)Nc2cncc(Cn3c(=O)[nH]c(=O)c4ccccc43)c2)C1`, the IC50 in test [1] and in test [2] was more than 100 nM throughout.

As to `O=C(Nc1cc(Cn2c(=O)[nH]c(=O)c3ccccc32)cnc1F)[C@H]1CCN(C2CCC(F)(F)CC2)C1`, in the test filed under Homo sapiens, the Ratio IC50 turned out to be 6.8. Also, the 50% inhibitory concentration (IC50) came to 81 nM in test [1] and 11.9 nM in test [2].

In the case of `CC(C)(C)OC(=O)N1CC[C@H](C(=O)Nc2cc(Cn3c(=O)[nH]c(=O)c4ccccc43)ccc2O)C1`, the IC50 in test [1] and in test [2] was more than 100 nM throughout.

(Values after ChEMBL document CHEMBL4052674, “Discovery of novel quinazoline-2,4(1H,3H)-dione derivatives as potent PARP-2 selective inhibitors” (Bioorg Med Chem, 2017).)
